High-throughput results as filed in PubChem.
KCNQ1 block = blocks the human KCNQ1 potassium channel; CHO-K1 KCNQ1, FluxOR thallium flux fluorescence; active compounds read high; actives 1.3% (n = 310,000); B-score at 10 µM; P51787;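 active = compounds whose thallium flux B-score, printed positive for inhibition, exceeds three library SD while starting fluorescence stays within three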;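 note: channel opened by potassium depolarization with thallium stimulus after 20 min compound exposure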
KCNK9 inh = blocks the human KCNK9 two-pore domain potassium channel. Q9NPC2. HEK293 KCNK9, FluxOR thallium flux fluorescence; active compounds read low. B-score at 10 µM. actives 1.2% (n = 310,000). AID 488922;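 active = ratio B-score over 3 SD below the library mean, with starting fluorescence within 5 SD of its mean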;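 note: negative B-score means less thallium flux so channel inhibition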
hERG protect = compounds protecting human hERG from proarrhythmic drug block. Q12809. CHO-hERG, FluxOR thallium flux, dofetilide IC70 present. activation (rescue from dofetilide block), less the hit threshold, % at 10 µM. actives 0.51% (n = 310,000);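 active = activation above the mean of controls blocked by dofetilide plus 5 SD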;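 note: thallium influx through hERG after potassium depolarization seen as dye fluorescence rise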
KCNK3 block = human KCNK3 channel inhibition, primary screen; actives 0.84% (n = 340,000); CHO-KCNK3 thallium flux, FluxOR fluorescence; active compounds read low; O14649; B-score at 10 µM;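 active = B-score under library mean minus 4 SD, starting fluorescence ratio at most library mean plus 5 SD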;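 note: more negative B-score means stronger inhibition of thallium flux through KCNK3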
Target sequence (O14649 whole entry, looked up): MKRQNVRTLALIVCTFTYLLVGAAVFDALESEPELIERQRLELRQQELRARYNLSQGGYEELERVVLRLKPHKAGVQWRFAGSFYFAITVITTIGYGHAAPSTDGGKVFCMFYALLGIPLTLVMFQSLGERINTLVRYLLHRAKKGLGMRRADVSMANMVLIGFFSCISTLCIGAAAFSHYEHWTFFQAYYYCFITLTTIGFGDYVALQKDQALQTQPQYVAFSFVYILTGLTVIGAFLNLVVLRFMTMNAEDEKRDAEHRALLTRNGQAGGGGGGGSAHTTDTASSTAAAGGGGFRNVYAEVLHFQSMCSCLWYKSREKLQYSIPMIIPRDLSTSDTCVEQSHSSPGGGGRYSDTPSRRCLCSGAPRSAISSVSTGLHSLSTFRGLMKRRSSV
Kir21 inh = inhibitors of mouse Kir2.1 inward-rectifier potassium channel | AID 1672 | HEK293-Kir2.1, FluxOR thallium flux fluorescence; active compounds read low | actives 0.85% (n = 310,000) | B-score at 10 µM | P35561;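 active = fluorescence ratio B-score at or below minus 3 SD of library scores, with starting-brightness B-score within 2 SD, cut at about -4.2 in these data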;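 note: channel flux triggered by added potassium and thallium sulfate stimulus; B-score of peak minus minimum fluorescence over baseline after thallium stimulus; more negative B-score means stronger Kir2.1 block with less thallium influx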
KCNQ1 act = human KCNQ1 channel potentiation or activation | P51787 | CHO-K1 KCNQ1, thallium flux FluxOR fluorescence; active compounds read high | B-score at 10 µM | actives 0.35% (n = 310,000) | AID 2648;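 active = fluorescence ratio B-score, a plate-corrected score, at least three library SD, with initial intensity B-score within 5 SD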
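Doses: Single concentration per compound, DMSO matched to controls | Test system: KCNQ1-transfected CHO-K1 cells | Timing: 90 min dye loading and 20 min compound exposure, both at room temperature | Measured by: Kinetic FluxOR thallium fluorescence, 10-s 1-Hz baseline, 110-s post-stimulus read | Medium: Assay buffer with matched DMSO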
KCNK9 block conf = human KCNK9 inhibitor confirmation; shares compounds with KCNK9 inh; HEK293 KCNK9 cells, FluxOR thallium flux fluorescence; inhibition, % at 10 µM; actives 43% (n = 4,900);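 active = thallium signal inhibited by more than 5 SD of the compound-free buffer control wells, on both duplicate plates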;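 note: 0% = assay buffer control wells without compound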
Kir2-1 spec = tests whether KCNK9 modulators also affect mouse Kir2.1; Kir2.1 cells, FluxOR thallium flux fluorescence; inhibition, % at 10 µM; shares compounds with KCNK9 inh; AID 492993; actives 4% (n = 4,900);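 active = thallium signal drop more than 5 SD beyond the mean of the no-compound control wells, seen in both duplicate plates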;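 note: signal is fluorescence rise after thallium addition divided by baseline fluorescence; plate controls were assay buffer only for no effect and full block by chlorpromazine control for full effect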
KCNK9 uninduced = second counter-screen for KCNK9 modulators: effect in non-induced cells; shares compounds with KCNK9 inh; non-induced KCNK9-HEK293, FluxOR thallium flux; inhibition, % at 10 µM; actives 40% (n = 4,900);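 active = thallium signal drop beyond 5 SD of the untreated control mean, on both duplicate plates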;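 note: plate controls were buffer only IC0 wells for no effect and SID17386958 at its maximal inhibitory level for full effect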
* = called active by the depositor. Sampled rows, rich in hits. Any-hit rate of the full collection: about 3.7%.

How did Cc1cccn2c(=O)c(/C=C(\C#N)C(=O)NCc3ccco3)c(N3CCCCC3)nc12 do in these assays?
KCNQ1 block: inactive; KCNK9 inh: inactive; hERG protect: -13; KCNK3 block: inactive; Kir21 inh: 0.7; KCNQ1 act: inactive

How did CS(=O)(=O)N1CCN(Cc2ccccc2C(F)(F)F)CC1 do in these assays?
KCNQ1 block: inactive; KCNK9 inh: inactive; hERG protect: -5; KCNK3 block: inactive; Kir21 inh: 0.95; KCNQ1 act: inactive

Results for Cc1ccc(SCCN2CCN(C)CC2)cc1 ?
KCNQ1 block: inactive; KCNK9 inh: inactive; hERG protect: -7; KCNK3 block: inactive; Kir21 inh: 0.67; KCNQ1 act: inactive

What do the screens show for `CC1CC(C)CN(c2ccc(C(=O)NCc3ccc4c(c3)OCO4)cc2[N+](=O)[O-])C1` (stereo unspecified)?
KCNQ1 block: inactive; KCNK9 inh: -8.5*; hERG protect: -4; KCNK3 block: inactive; Kir21 inh: 0.65; KCNQ1 act: inactive; KCNK9 block conf: 43%*; Kir2-1 spec: inactive; KCNK9 uninduced: inactive

What do the screens show for `COc1ccc(OCCCC(=O)OCC(=O)c2ccc3c(c2)NC(=O)CO3)cc1`?
KCNQ1 block: inactive; KCNK9 inh: inactive; hERG protect: -15; KCNK3 block: inactive; Kir21 inh: 0.45; KCNQ1 act: inactive

What do the screens show for `O=S(=O)(c1ccccc1)c1nc(-c2ccccc2)oc1N1CCCCC1`?
KCNQ1 block: inactive; KCNK9 inh: inactive; hERG protect: -9; KCNK3 block: inactive; Kir21 inh: 0.5; KCNQ1 act: inactive

What do the screens show for `COc1ccc(NC(=S)NCCN2CCC(C)CC2)cc1Cl`?
KCNQ1 block: inactive; KCNK9 inh: inactive; hERG protect: -5; KCNK3 block: inactive; Kir21 inh: -1.6; KCNQ1 act: inactive

How did OCCNCc1c(OCc2ccc(Cl)cc2)ccc2ccccc12 do in these assays?
KCNQ1 block: inactive; KCNK9 inh: -19*; hERG protect: -18; KCNK3 block: inactive; Kir21 inh: -6.8*; KCNQ1 act: inactive; KCNK9 block conf: 76%*; Kir2-1 spec: 42%*; KCNK9 uninduced: 31%*

What do the screens show for `CCOC(=O)c1nn(-c2ccc(Br)cc2)cc1C(=O)c1cccc2ccccc12`?
KCNQ1 block: inactive; KCNK9 inh: inactive; hERG protect: -14; KCNK3 block: inactive; Kir21 inh: 3.2; KCNQ1 act: inactive

What do the screens show for `NC(=O)c1cccc2c1C(=O)N(C1CCCCC1)C2`?
KCNQ1 block: inactive; KCNK9 inh: inactive; hERG protect: -11; KCNK3 block: inactive; Kir21 inh: -0.04; KCNQ1 act: inactive

How did CC(Oc1ccc(Br)cc1)C(=O)N1CCc2ccccc21 (stereo unspecified) do in these assays?
KCNQ1 block: inactive; KCNK9 inh: inactive; hERG protect: -12; KCNK3 block: inactive; Kir21 inh: 0.51; KCNQ1 act: inactive

How did O=C(O)CCN1CCN(S(=O)(=O)c2ccc3ccccc3c2)CC1 do in these assays?
KCNQ1 block: inactive; KCNK9 inh: inactive; hERG protect: -12; KCNK3 block: inactive; Kir21 inh: -0.64; KCNQ1 act: inactive

Results for CCC[C@@H](CN[C@@H](CNC)[C@H](C)CC)NCC1CCC(C(C)(C)C)CC1 (stereo partly specified) ?
KCNQ1 block: inactive; KCNK9 inh: inactive; hERG protect: -12; KCNK3 block: inactive; Kir21 inh: -4.9; KCNQ1 act: inactive

Results for Fc1ccc(Sc2nc(-c3ccccc3)nnc2C(F)(F)F)cc1 ?
KCNQ1 block: inactive; KCNK9 inh: inactive; hERG protect: -7; KCNK3 block: inactive; Kir21 inh: 0.78; KCNQ1 act: inactive; KCNK9 block conf: inactive; Kir2-1 spec: inactive; KCNK9 uninduced: inactive

What do the screens show for `CC[C@]12c3[nH]c4cc(CCC(=O)N(C)C)ccc4c3CCN1C(=O)[C@@H](CC(=O)NCc1cccc(C(F)(F)F)c1)C[C@@H]2C(=O)N1CCN(C(=O)c2ccco2)CC1`?
KCNK3 block: inactive

What do the screens show for `COC(=O)C1=C(C(=O)OC)[C@@H]2N(Cc3ccccc3)c3ccccc3[C@@]23C[C@@H](C(=O)OC)N(C(=O)c2cc(C)oc2C)C3=N1`?
KCNQ1 block: inactive; KCNK9 inh: inactive; hERG protect: 0; KCNK3 block: inactive; Kir21 inh: 0.58; KCNQ1 act: inactive

How did O=C(CCSc1ccc(Cl)cc1)N1CCCCCC1 do in these assays?
KCNQ1 block: inactive; KCNK9 inh: inactive; hERG protect: -7; KCNK3 block: inactive; Kir21 inh: -1.2; KCNQ1 act: inactive; KCNK9 block conf: inactive; Kir2-1 spec: inactive; KCNK9 uninduced: inactive

What do the screens show for `CC(C)c1ccc(C(=O)OCC(=O)NC2CCCC2)cc1`?
KCNQ1 block: inactive; KCNK9 inh: inactive; hERG protect: -4; KCNK3 block: inactive; Kir21 inh: 1.2; KCNQ1 act: inactive

How did CCOc1cc(/C=N/Nc2cccc(C(=O)O)c2)ccc1OC(=O)c1ccccc1 do in these assays?
KCNQ1 block: inactive; KCNK9 inh: inactive; hERG protect: -4; KCNK3 block: inactive; Kir21 inh: 0.42; KCNQ1 act: inactive; KCNK9 block conf: inactive; Kir2-1 spec: inactive; KCNK9 uninduced: inactive

What do the screens show for `Cc1ccc(CN2CCN(/N=C/C(Br)=C\c3ccccc3)CC2)cc1`?
KCNQ1 block: inactive; KCNK9 inh: inactive; hERG protect: 2; KCNK3 block: inactive; Kir21 inh: -0.37; KCNQ1 act: 16*; KCNK9 block conf: inactive; Kir2-1 spec: inactive; KCNK9 uninduced: inactive

How did Cc1ccc(CN2CCN(Cc3ccccc3C(F)(F)F)CC2)cc1 do in these assays?
KCNQ1 block: inactive; KCNK9 inh: inactive; hERG protect: -13; KCNK3 block: inactive; Kir21 inh: -4.5*; KCNQ1 act: inactive; KCNK9 block conf: inactive; Kir2-1 spec: inactive; KCNK9 uninduced: inactive

How did Cc1cc(N2CCCCCC2)n2nc(C)c(-c3ccccc3)c2n1 do in these assays?
KCNQ1 block: inactive; KCNK9 inh: inactive; hERG protect: -3; KCNK3 block: inactive; Kir21 inh: 0.2; KCNQ1 act: inactive
